Experiment [1] concerns Escherichia coli. As to the kind of experiment: Antibacterial activity against Escherichia coli assessed as growth inhibition after 24 hrs by broth dilution method. The format is functional. Put shortly:
(§1)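 Serial broth dilution in 96-well microtitre plate, compounds from 50 µg/mL top concentration (stocks 50 mg/mL in DMSO); methicillin positive control for S. aureus (from 50 µg/mL), […]. Incubation 37 °C, 24 h; MIC taken as lowest concentration giving complete growth inhibition.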
In general terms: Broth dilution looks for growth in wells or tubes with falling amounts of substance.

Experiment [2] concerns Staphylococcus aureus. As to the kind of experiment: Antibacterial activity against Staphylococcus aureus assessed as growth inhibition after 24 hrs by broth dilution method. Type of experiment: functional. An outline of the steps:
as §1

Experiment [3] concerns HaCaT. As to the kind of experiment: Cytotoxicity against human HaCaT cells assessed as cell shrinkage after 24 hrs by SRB assay. The format is cell-based. An outline of the steps: (§2)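 HaCaT keratinocytes and NE3 normal esophageal cells trypsinised, washed, resuspended at about 1×10^5 cells/mL, seeded in 96-well plates 24 h, then exposed 24 h to compounds from 50 µg/mL; doxorubicin 4 µg/mL positive control, 0.1% DMSO vehicle. SRB staining after TCA fixation, absorbance 575 nm; three independent experiments in triplicate, mean ± SD.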
In general terms: The SRB assay estimates cell density from bound dye.

Experiment [4] deals with Staphylococcus aureus. The experiment can be described thus: Antibacterial activity against Staphylococcus aureus assessed as growth inhibition at 50 ug/mL after 24 hrs. Type of experiment: functional. Put shortly: (§3)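 Agar well diffusion: S. aureus diluted in broth, plated on nutrient agar, wells punched with sterile pipette and loaded with compound (amount per well as in line) or methicillin positive control. Incubation 37 °C, 24 h; inhibition zone recorded as radius in mm, mean ± SD of three results.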

A short description of experiment [5]: Cytotoxicity against human NE3 cells assessed as cell shrinkage after 24 hrs by SRB assay. The format is cell-based. An outline of the steps:
as §2

Experiment [6] concerns Staphylococcus aureus. The experiment can be described thus: Antibacterial activity against Staphylococcus aureus assessed as growth inhibition at 15 ug/mL after 24 hrs. Type of experiment: functional. Conditions: read-out: IZ. Put shortly:
as §3

The test system of experiment [7] is Staphylococcus aureus. The experiment can be described thus: Antibacterial activity against Staphylococcus aureus assessed as growth inhibition at 5 ug/mL after 24 hrs. The format is functional. Conditions: read-out: IZ. Put shortly: as §3

≈ marks a conversion by molar mass, not a printed value.

The MIC is the lowest concentration that inhibits growth of the organism. `Cc1ccc2cccc(OCc3ccccc3)c2n1`: the MIC in experiment [1] and in experiment [2] was greater than 50 µg/mL throughout.
For `Cc1ccc2cccc(OCCN3CCCCC3)c2n1`, the minimal inhibitory concentration (MIC) in experiment [1] and in experiment [2] was greater than 50 µg/mL in each case.
Regarding `CC1(C)S[C@@H]2[C@H](NC(=O)[C@H](N)c3ccccc3)C(=O)N2[C@H]1C(=O)O` [AMPICILLIN], the MIC in experiment [1] came to 7.5 µg/mL (≈ 21.5 µM).
As for `COc1cccc2ccc(C)nc12`, the MIC in experiment [1] and in experiment [2] was greater than 50 µg/mL in each case.
By IC50 is commonly meant the concentration that gives 50% inhibition. Turning to `O=Cc1ccc2cccc(O)c2n1`, the IC50 in experiment [3] came to 19.1 µg/mL (≈ 111 µM); in experiment [5], 16.1 µg/mL (≈ 92.7 µM). In addition, the “inhibition zone (IZ)” value in experiment [4] amounted to 7.5 mm. In addition, the results for the MIC in experiment [1] and in experiment [2] were greater than 50 µg/mL and 50 µg/mL (≈ 289 µM), respectively.
On to `CCOc1cccc2ccc(C)nc12`, for which the MIC in experiment [1] and in experiment [2] was greater than 50 µg/mL in each case.
`Cc1ccc2c(Br)cc(Br)c(O)c2n1` [BROQUINALDOL]: the values for the half-inhibitory concentration (IC50) in experiment [3] and in experiment [5] were 22.5 µg/mL (≈ 70.9 µM) and 18.6 µg/mL (≈ 58.7 µM), respectively. Moreover, the MIC in experiment [1] is greater than 50 µg/mL; in experiment [2], 6.25 µg/mL (≈ 19.7 µM). Moreover, the zone of inhibition at 15 µg/mL in experiment [6] was 7.43 mm.
For `Cl.O=Cc1ccc2cccc(O)c2n1`, the results for the IC50 in experiment [3] and in experiment [5] were 22.5 µg/mL and 18.1 µg/mL, respectively. In addition, the zone of inhibition at 50 µg/mL in experiment [4] (Staphylococcus aureus, 24 h, read-out: IZ) turned out to be 4.4 mm. The MIC in experiment [1] was greater than 50 µg/mL; in experiment [2], 50 µg/mL.
Take `CCCCOc1cccc2ccc(C)nc12`: the minimal inhibitory concentration (MIC) in experiment [1] and in experiment [2] was greater than 50 µg/mL throughout.
In the case of `COc1cccc(OC)c1C(=O)N[C@@H]1C(=O)N2[C@@H]1SC(C)(C)[C@@H]2C(=O)O` [METHICILLIN], the zone of inhibition at 5 µg/mL in experiment [7] was 10.8 mm. Besides, the MIC in experiment [2] was determined as 3.12 µg/mL (≈ 8.21 µM).
Turning to `COc1cccc2c1C(=O)c1c(O)c3c(c(O)c1C2=O)C[C@@](O)(C(=O)CO)C[C@@H]3O[C@H]1C[C@H](N)[C@H](O)[C@H](C)O1` [DOXORUBICIN], the IC50 in experiment [3] was 3.26 µg/mL (≈ 6 µM); in experiment [5], 1.89 µg/mL (≈ 3.48 µM).

The values above are taken from ChEMBL document CHEMBL3098006, “Preparation of 8-hydroxyquinoline derivatives as potential antibiotics against Staphylococcus aureus” (Bioorg Med Chem Lett, 2014).
